Compound activity from PubChem.
Rows were chosen to be rich in hits. Some 2.6% of all compounds tested hit in one or more screens of this group.
CHT inh: inhibitors of human choline transporter CHT; High affinity choline transporter 1 (Homo sapiens), Q9GZV3; CHT-expressing cells, membrane potential dye, choline response; hits give low values; B-score at 10 µM; hit rate 0.86% among 310,000; AID 488975, 2010;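 active = B-score over 3 SD under the library average, and starting fluorescence ratio not unusually high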;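 also: choline stimulus applied at its EC90 after an EC20 pre-addition; B-score computed on integrated fluorescence ratio after choline addition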
Cl transport mod: KCC2 cotransporter modulators, thallium flux, primary screen, cell-based, HEK293 KCC2, FluoZin-2 fluorescence, MLSMR; Solute carrier family 12 member 5 (Homo sapiens), Q9H2X9; KCC2 cells, thallium flux FluoZin-2 fluorescence; B-score of Tl+ flux slope (higher = more flux/activation; lower = inhibition) at 10 µM; hit rate 2.2% among 190,000; AID 1456, 2008;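 active = thallium flux slope and its plate-corrected score both differing from the plate sample mean at a set confidence after two filtering rounds, in either direction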;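 also: slope of fluorescence scaled to starting intensity during 10 to 20 s after thallium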
CHT PAM: CHT positive allosteric modulators, primary screen, cell-based, membrane potential dye, choline EC20; CHT-expressing cells; hits give high values; LV-AA mutant CHT in HEK293 cells; B-score at 10 µM; hit rate 0.49% among 310,000;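 active = initial fluorescence not abnormally high and integrated response B-score, plate-corrected, over 3 SD above library mean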
Rad51 HR inh: human RAD51 strand exchange inhibitors, primary screen, biochemical, fluorescence; hit rate 0.085% among 200,000; AID 1385, 2008; hRad51 DNA strand exchange, fluorescence dequenching; inhibition, % at 10 µM;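 active = inhibition above 40% at the single screening dose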
Target sequence (Q06609 whole entry, looked up): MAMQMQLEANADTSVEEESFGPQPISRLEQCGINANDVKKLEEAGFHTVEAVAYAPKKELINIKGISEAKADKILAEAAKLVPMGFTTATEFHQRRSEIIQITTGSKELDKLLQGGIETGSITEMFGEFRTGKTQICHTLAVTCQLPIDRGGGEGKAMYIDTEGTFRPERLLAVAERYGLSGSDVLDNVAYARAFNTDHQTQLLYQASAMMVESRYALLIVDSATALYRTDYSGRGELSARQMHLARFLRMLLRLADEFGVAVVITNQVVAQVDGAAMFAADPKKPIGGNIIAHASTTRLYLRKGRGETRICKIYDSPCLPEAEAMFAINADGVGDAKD
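Test system – preformed human Rad51 ssDNA filaments · Reagent – Donor/quencher-labelled 47-bp dsDNA substrate · Incubation – 37 °C 15-min filament assembly, 30-min compound preincubation, 15-min exchange · Signal – FRET fluorescence dequenching, excitation 485 nm, emission 520 nm · Read-out – percent inhibition from fluorescence, normalised to plate control and blank means · Benchmarks – plate control and blank wells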
CHT activ conf: CHT activators, confirmation, cell-based, membrane potential dye, duplicate. shares compounds with CHT PAM. CHT-expressing cells, membrane potential dye fluorescence (FDSS); % of choline EC20–EC90 response window; HEK293 expressing CHT LV-AA mutant; choline added at its EC20. activation, % at 10 µM. hit rate 91% among 2,500. AID 504833, 2011;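 active = primary screen active, with duplicate mean activation above negative control mean plus 3 SD, cut at about 11% in these data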
HEK293 MP dye: membrane potential response in parental HEK293 cells, counter-screen for CHT activator project, cell-based, membrane potential dye. shares compounds with CHT PAM. membrane potential dye fluorescence (FDSS); measured after EC20 choline addition. ratio readout change at 10 µM, hits read low. hit rate 62% among 2,500;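 active = duplicate-averaged ratio beyond 3 SD from buffer wells, up or down, though filed actives are nearly all decreases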
A number is an active result; – = inactive; · = no result given.

SMILES | CHT inh | Cl transport mod | CHT PAM | Rad51 HR inh | CHT activ conf | HEK293 MP dye
Cc1ccc(N2C(=O)C3CCCN3C2=S)cc1C (stereo unspecified) | – | · | – | · | · | ·
CN1CCN(c2nc3c(c(=O)[nH]c(=O)n3C)n2CCSc2nc3ccccc3s2)CC1 | – | – | 9.2 | – | 50 | -55
Nc1nc(Nc2ccccc2)nc2ccccc12 | – | – | – | – | 37 | -66
COc1cccc(NC(=O)CN(C)C(=O)/C=C/c2ccc3ccccc3n2)c1 | – | · | – | · | · | ·
CCN1CCCC(Sc2nc3c([nH]2)c(=S)n(C)c(=O)n3C)C1 (stereo unspecified) | – | · | – | – | 29 | -26
CCOc1cc(-c2sc(Nc3cc(C)ccc3OC)n[n+]2-c2ccccc2)ccc1OC | – | · | – | · | 44 | –
COc1cnc(-c2ccccn2)nc1NC(C)C | – | · | 7.8 | – | 27 | -58
CCn1nnnc1SCC(=O)Nc1nc(C)c(C)s1 | – | – | – | – | · | ·
COc1cccc2c(=O)c3c(cnn3C)n(C)c12 | – | – | 10.1 | · | 50.8 | -54.8
COC(=O)NC(Nc1sc2c(c1C(N)=O)CCCC2)(C(=O)OC)C(F)(F)F (stereo unspecified) | – | – | – | – | · | ·
CC1(C(=O)O)CCC(C(=O)NNC(=O)c2ccccc2O)C1(C)C (stereo unspecified) | – | · | – | · | · | ·
CC1(C)Cc2c(sc3nc4n(c(=N)c23)CCC4)CO1 | – | – | 8.5 | – | 50 | -63
Cc1ccc(C)c(N2CCN(C3CCCCC3NS(=O)(=O)c3ccccc3)CC2)c1 (stereo unspecified) | – | · | 6.3 | · | 16 | –
O=C(CCNC(=O)c1ccc([N+](=O)[O-])cc1)Nc1ccc(F)c(F)c1F | – | · | – | · | · | ·
Cc1csc(NC(=O)c2nc3nc(C)cc(C)n3n2)n1 | – | – | – | – | · | ·
COC(=O)c1ccc(OC)c(Cn2c(=O)n(C)c(=O)c3sccc32)c1 | – | · | – | · | · | ·
O=S(=O)(O)c1ccc(N=Nc2ccccc2)cc1 | – | – | – | – | · | ·
COc1ccc(CN2CCN(Cc3ccccc3F)CC2)cc1OC | – | · | – | · | · | ·
Cc1ccc(-c2nn(C)c(=O)c3ccccc23)cc1CN1CCCCC1 | – | – | 8.7 | · | 27 | -52
CC[n+]1c(/C=C/c2ccc(OC)c(OC)c2)ccc2ccccc21 | – | · | – | · | · | ·
Cc1cc(NS(=O)(=O)c2ccc(NC(=O)c3ccc(Cl)cc3[N+](=O)[O-])cc2)no1 | – | · | – | · | · | ·
CCOC(=O)c1cnc2cc(C)ccn2c1=O | – | – | 8.5 | · | 52 | -49
S=c1[nH]nc(C(c2ccccc2)C2CCCCC2)o1 (stereo unspecified) | – | – | – | – | · | ·
Cc1cc(C)n2nc(C(=O)Nc3nccs3)nc2n1 | – | – | – | – | 54 | -27
c1ccc2c(N3CCOCC3)nc(-c3ccncc3)nc2c1 | – | – | 7.1 | – | 83 | -57
SMILES | CHT inh | Cl transport mod | CHT PAM | Rad51 HR inh | CHT activ conf | HEK293 MP dye
CCCCNC(=O)N1CCN(c2ccnc3cc(Cl)ccc23)CC1 | – | · | – | · | 58 | -61
Cc1ccc(-n2c(C)nn(CC3CC3)c2=O)cc1 | – | – | – | – | · | ·
CCn1cc(C(=O)NCCCN(C)C)c(=O)c2cc(F)c(N3CCN(C)CC3)cc21 | – | · | – | – | 30 | –
CN1CCCCC1=NCCCn1cnc2c1c(=O)n(C)c(=O)n2C | – | · | 7.16 | – | 46.7 | -49.4
Cc1ccc2c(c1)c(C)cc[n+]2Cc1ccccc1 | – | – | 9.82 | – | 41.5 | -71.3
CCn1c(C(=O)NCCCc2ccccc2)cc2sccc21 | – | – | 6.6 | · | 25 | –
CCOc1ccc2c(c1)sc(N)[n+]2Cc1cc(C)cc2cccnc12 | – | – | 11 | – | 52 | -34
CC(=O)N(CCC(c1ccco1)C(C)C)Cc1ccc(Cl)cc1 (stereo unspecified) | – | – | 7.4 | – | 26 | –
O=C(NCC1CCCO1)C1CC(=O)N(c2ccc(Cl)cc2)C1 (stereo unspecified) | – | · | – | · | · | ·
Cc1ccc(C)c(NC(=O)C(=O)NCC2CCCN2S(=O)(=O)c2cccs2)c1 (stereo unspecified) | – | · | – | · | · | ·
N=c1c2c(n(Cc3ccc(F)cc3)c3c1CCC3)CCC2 | – | · | 7.09 | – | 48.6 | -50.5
NCCCNc1nc(N)c([N+](=O)[O-])c(NC2CCCCC2)n1 | – | · | – | · | · | ·
N#CCC(=O)NNc1c([N+](=O)[O-])cc(C(F)(F)F)cc1[N+](=O)[O-] | – | – | – | – | 27 | -44
O=c1ccn(CCCBr)c(=O)[nH]1 | – | – | – | – | · | ·
CN(C(=O)CCc1ccccc1)c1nnc(-c2ccncc2)s1 | – | · | 7.4 | – | 28 | -30
O=C(C1CCC(=O)N(C2CCCC2)C1)N1CCN(c2ccc(Cl)cc2)CC1 (stereo unspecified) | – | · | – | · | · | ·
COc1ccc(-c2csc3nc(C)nc(N4CCCCC4)c23)cc1OC | – | – | – | – | 27 | –
CN1CCCN(S(=O)(=O)c2cccc(C#N)c2)CC1 | – | · | – | · | · | ·
CCn1cc(C(=O)OCC(=O)N(C)Cc2ccccc2)c(=O)c2ccc(C)nc21 | – | – | – | – | · | ·
O=C(COC(=O)c1cc[n+]([O-])cc1)Nc1cc([N+](=O)[O-])ccc1Cl | – | · | – | · | 40 | -50
Cc1cc(NC(=S)Nc2ccc(C)c(Cl)c2)n[nH]1 | – | – | – | – | · | ·
CCOC(=O)c1c(NC(C)=O)sc2c1CCN(Cc1ccccc1)C2 | – | · | 6.4 | · | 40 | -60
CCn1cc(C(=O)N[C@@H](CCSC)C(=O)NCCCn2ccnc2)c(=O)c2cc3c(cc21)OCO3 | – | · | – | · | · | ·
CC1C(=O)C(C)C(c2ccccc2F)NC1c1ccccc1F (stereo unspecified) | – | · | – | · | 27.9 | –
Cn1c(=O)n(C)c2cc([N+](=O)[O-])c(N3CCN(C(=O)c4cccc(F)c4)CC3)cc21 | – | – | – | – | 26 | -39
Brc1cc2c(cc1CSc1ncccn1)OCO2 | – | · | – | · | · | ·
CCCC[N+](CC#CCO)(CC#Cc1ccccc1)CCCC | – | – | 11 | – | 74 | –
Cc1cc(C)c2c(CN3CCOCC3)cc(=O)oc2c1 | – | – | – | – | · | ·
